Experiments:
Format in all cases: functional
[1] = test system: Mus musculus; test: Time course of protecting effect on PAF-induced death in mice, at the dose of 1 mg/kg after 24 hr
Method in brief: (§1)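 Conscious male ICR-Jcl mice, 5-7 weeks old. Drug dissolved in saline (0.1 mL/10 g) given into the tail vein 8 or 24 h before PAF (50 μg/kg, iv); saline-only controls. Death defined as cessation of respiration. Survival rate recorded 60 min after PAF. 16 mice per compound, 142 controls; χ2 test versus control.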

[2] = test system: Mus musculus; test: Time course of protecting effect on PAF-induced death in mice, at the dose of 1 mg/kg after 8 hr; method in brief: as §1
[3] = test system: Rattus norvegicus; test: Compound was evaluated for the percent inhibition of the platelet activating factor (PAF) hypotension, after 120 min of intravenous injection of 0.1 mg/kg in rat; conditions: 2 h
[4] = test system: Rattus norvegicus; test: Compound was evaluated for the percent inhibition of the platelet activating factor (PAF) hypotension, after 5 min of intravenous injection of 0.1 mg/kg in rat
[5] = test system: Rattus norvegicus; test: Compound was evaluated for the percent inhibition of the platelet activating factor (PAF) hypotension, after 60 min of intravenous injection of 0.1 mg/kg in rat; conditions: 1 h
[6] = test system: Rattus norvegicus; test: Compound was evaluated for the percent inhibition of the platelet activating factor (PAF) hypotension, after 5 min of intravenous injection of 1 mg/kg in rat
[7] = test system: Rattus norvegicus; test: Compound was evaluated for the percent inhibition of the platelet activating factor (PAF) hypotension, after 60 min of intravenous injection of 1 mg/kg in rat; conditions: 1 h
[8] = test system: Rattus norvegicus; test: Compound was evaluated for the percent inhibition of the platelet activating factor (PAF) hypotension, after 120 min of intravenous injection of 1 mg/kg in rat; conditions: 2 h

| Compound | survival at 1 mg/kg [1] [%] | survival at 1 mg/kg [2] [%] | inhibition in vivo at 0.1 mg/kg [3] [%] | inhibition in vivo at 0.1 mg/kg [4] [%] | inhibition in vivo at 0.1 mg/kg [5] [%] | inhibition in vivo at 1 mg/kg [6] [%] | inhibition in vivo at 1 mg/kg [7] [%] | inhibition in vivo at 1 mg/kg [8] [%] |
| --- | --- | --- | --- | --- | --- | --- | --- | --- |
| CCCCCCCCCCCCCCCCCCNC(=O)OCC(COC(=O)N(Cc1csc[n+]1CC)C(C)=O)OC (stereo not given) | 25 | 75 | 14 | 100 | 40 | – | – | – |
| CCCCCCCCCCCCCCCCCCNC(=O)OCC(COC(=O)N(Cc1cccc[n+]1CCCC)C(C)=O)OC (stereo not given) | – | – | – | – | – | 100 | 0 | – |
| CCCCCCCCCCCCCCCCCCNC(=O)OC[C@H](COC(=O)N(Cc1cccc[n+]1CC)C(C)=O)OC | – | – | 20 | 100 | 36 | – | – | – |
| CCCCCCCCCCCCCCCCCCNC(=O)OC[C@@H](COC(=O)N(Cc1cccc[n+]1CC)C(C)=O)OC | – | – | 17 | 100 | 54 | – | – | – |
| CCCCCCCCCCCCCCCCCCNC(=O)OCC(COC(=O)N(Cc1scc[n+]1CC)C(C)=O)OC (stereo not given) | – | – | 0 | 100 | 3 | – | – | – |
| CCCCCCCCCCCCCCCCCCNC(=O)OCC(COC(=O)N(Cc1cccc[n+]1C)C(C)=O)OC (stereo not given) | – | – | – | – | – | 82 | 39 | 33 |
| CCCCCCCCCCCCCCCCCCNC(=O)OCC(COC(=O)N(Cc1cccc[n+]1CCC)C(C)=O)OC (stereo not given) | – | – | – | 45 | 0 | – | – | – |
| CCCCCCCCCCCCCCCCCCNC(=O)OCC(COC(=O)N(Cc1scc[n+]1C)C(C)=O)OC (stereo not given) | – | – | 0 | 43 | 6 | 100 | 100 | 30 |
| CCCCCCCCCCCCCCCCCCNC(=O)OCC(COC(=O)N(Cc1csc[n+]1C)C(C)=O)OC (stereo not given) | – | – | – | – | – | 92 | 29 | 4 |
| CCCCCCCCCCCCCCCCCCNC(=O)OCC(COC(=O)N(Cc1cccc[n+]1CC)C(C)=O)OC (stereo not given) [CV-6209] | 69 | 100 | 34 | 100 | 55 | – | – | – |

From ChEMBL document CHEMBL1124649, “Platelet activating factor antagonists: synthesis and structure-activity studies of novel PAF analogues modified in the phosphorylcholine moiety” (J Med Chem, 1989)
